# High-throughput results: PubChem, Johns Hopkins Ion Channel Center
# TRPC4 agonist: TRPC4 (mouse) channel activation; Q9QUQ5; HEK293 TRPC4beta/mu-opioid, Fluo4 calcium fluorescence; active compounds read high; B-score at 10 µM; 310,000 compounds, 0.49% hits;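 active = B-score above 5 SD of library B-scores, and initial fluorescence ratio not above library mean plus 5 SD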;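 note: positive B-score marks a calcium rise read as TRPC4 activation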
# Target sequence (Q9QUQ5 whole entry, looked up): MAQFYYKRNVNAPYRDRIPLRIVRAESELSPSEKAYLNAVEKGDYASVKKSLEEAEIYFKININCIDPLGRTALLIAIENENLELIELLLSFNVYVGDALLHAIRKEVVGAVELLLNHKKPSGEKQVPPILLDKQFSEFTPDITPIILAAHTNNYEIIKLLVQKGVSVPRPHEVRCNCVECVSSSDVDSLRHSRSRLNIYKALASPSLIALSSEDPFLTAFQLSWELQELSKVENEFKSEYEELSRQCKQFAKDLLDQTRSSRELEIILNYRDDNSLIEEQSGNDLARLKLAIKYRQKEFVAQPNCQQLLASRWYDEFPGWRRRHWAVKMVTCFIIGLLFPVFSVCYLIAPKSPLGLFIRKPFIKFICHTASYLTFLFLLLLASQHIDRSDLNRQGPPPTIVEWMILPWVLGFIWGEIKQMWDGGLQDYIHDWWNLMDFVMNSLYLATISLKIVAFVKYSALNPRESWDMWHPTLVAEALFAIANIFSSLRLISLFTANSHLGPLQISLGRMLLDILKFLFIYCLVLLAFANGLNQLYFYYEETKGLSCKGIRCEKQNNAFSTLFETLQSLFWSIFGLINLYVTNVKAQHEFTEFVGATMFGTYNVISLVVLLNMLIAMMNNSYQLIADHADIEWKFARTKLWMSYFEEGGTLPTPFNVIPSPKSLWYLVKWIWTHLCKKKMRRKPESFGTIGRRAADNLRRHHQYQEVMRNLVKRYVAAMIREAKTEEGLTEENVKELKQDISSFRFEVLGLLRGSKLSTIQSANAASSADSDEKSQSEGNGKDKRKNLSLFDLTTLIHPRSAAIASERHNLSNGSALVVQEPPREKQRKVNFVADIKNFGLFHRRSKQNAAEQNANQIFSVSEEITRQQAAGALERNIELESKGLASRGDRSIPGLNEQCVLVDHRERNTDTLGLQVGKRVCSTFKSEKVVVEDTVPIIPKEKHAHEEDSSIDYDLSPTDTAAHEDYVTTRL
#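 Assay system: HEK293 stable line with TRPC4beta plus mu-opioid receptor. Times: dye 45 min RT, read 110 s. Measured by: kinetic Fluo4 calcium fluorescence. Measure: B score of integrated ratio. Controls: assay buffer as low control, maximal DAMGO as high control.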
# TRPC6 act: activates the mouse TRPC6 cation channel | HEK293-TRPC6 membrane potential dye fluorescence; active compounds read high | B-score at 10 µM | 310,000 compounds, 0.13% hits;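 active = B-score of the integrated fluorescence ratio above library mean plus 3 SD, and starting fluorescence ratio within library mean plus 5 SD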;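 note: higher score means more depolarization so channel activation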
# TRPC4 PAM: allosteric potentiators of mouse TRPC4 channel | AID 2227 | 310,000 compounds, 0.42% hits | Q9QUQ5 | HEK293 TRPC4beta/mu-opioid, DAMGO EC20, Fluo-4 Ca2+ flux; active compounds read high | B-score at 10 µM;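 active = B-score of calcium response area above 5 SD of library B-scores, with initial fluorescence ratio within 5 SD of library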;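 note: B-score of integrated fluorescence ratio over time as area under calcium response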
# TRPC4 inh: TRPC4 (mouse) channel inhibition; B-score at 10 µM; 300,000 compounds, 0.39% hits; Q9QUQ5; HEK293 TRPC4beta/mu-opioid, DAMGO-evoked Fluo4 calcium flux; active compounds read low;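 active = B-score over 3 SD under the library average, no early fluorescence shift, positive overall ratio signal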
#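 Test system – stable TRPC4beta/mu-opioid receptor HEK293 cells · Probe or stimulus – DAMGO, a submaximal dose followed by a maximal one · Dosing – one concentration per compound · Signal – Fluo4 calcium fluorescence by kinetic imaging, 5 s 1 Hz baseline · Evaluation – per-well B score of integrated baseline-normalized Fluo4 ratio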
# TRPC6 inh: inhibitors of mouse TRPC6 channel; Q61143; HEK293-TRPC6, membrane potential dye, ACh-evoked depolarization; active compounds read low; B-score at 10 µM; 310,000 compounds, 1.1% hits; AID 2553;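 active = B-score under library mean minus 3 SD, initial fluorescence not abnormally high, positive integrated signal ratio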;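 note: B-score derived from integrated fluorescence ratio over the kinetic read; more negative B-score means stronger inhibition of depolarization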
# TRPC4 spec 2: mouse TRPC4 off-target activity of TRPC6 inhibitors, second screen; shares compounds with TRPC6 inh; HEK293 TRPC4/MOR, membrane potential dye fluorescence; channel activated by saturating DAMGO dose; inhibition, % at 10 µM; 920 compounds, 42% hits;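 active = compounds whose fluorescence signal differed from control wells by over 3 SD, either direction, in both duplicate plates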
# TRPC4 spec: tests whether TRPC6 inhibitors also affect mouse TRPC4 | HEK293 TRPC4/mu-opioid, membrane potential fluorescence | shares compounds with TRPC6 inh | activity change, negative = inhibition, % at 10 µM | 920 compounds, 61% hits;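 active = rise or fall in signal beyond 3 SD of buffer-only wells in both replicate plates, either sign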;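 note: integrated kinetic ratio of fluorescence range over baseline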
# HEK293 MPD ctr 2-1: second counter-screen for TRPC6 inhibitors: parental HEK293 cells; signal change vs control, % at 10 µM; 920 compounds, 31% hits; AID 2779; parental HEK293 membrane potential dye fluorescence; maximal acetylcholine challenge after compound addition; shares compounds with TRPC6 inh;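 active = membrane potential signal moving either way by over 3 SD of the maximum-effect control, in both duplicate plates, meaning non-specific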
# HEK293 MPD ctr-1: parental HEK293 nonspecific activity of TRPC6 inhibitors. shares compounds with TRPC6 inh. parental HEK293 membrane potential dye fluorescence. membrane potential signal change, % at 10 µM. 920 compounds, 60% hits. AID 2780;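 active = membrane potential signal shifting up or down by more than 3 SD of buffer-only wells, on both duplicate plates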
# HEK293 MPD ctr-2: checks TRPC6 modulator effects in parental HEK293 cells | shares compounds with TRPC6 inh | membrane potential dye fluorescence | membrane potential signal change, % at 10 µM | 2,400 compounds, 51% hits | AID 488924;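 active = membrane potential signal moves up or down beyond 5 SD from buffer-only wells, on both duplicate plates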
# HEK293 MPD ctr 2-2: second counter-screen for TRPC6 modulators: effect in parental HEK293 cells; shares compounds with TRPC6 inh; membrane potential dye fluorescence; after compound, maximal acetylcholine stimulation; inhibition, % at 10 µM; 2,400 compounds, 14% hits; AID 488926;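 active = membrane potential signal drops by more than 5 SD from the mean control signal, in both duplicate plates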;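 note: plate controls were acetylcholine ECmax control wells for no effect and buffer only wells for full effect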
# TRPC4 ctr mod: mouse TRPC4 off-target activity of TRPC6 modulators; shares compounds with TRPC6 inh; HEK293 TRPC4/mu-opioid, membrane potential fluorescence; 2,400 compounds, 69% hits; percent change from control (negative = decrease, positive = increase), % at 10 µM;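 active = membrane potential signal moved up or down beyond 5 SD of buffer control wells, in both duplicate plates, actives on both sides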;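 note: plate controls were assay buffer wells for no effect and DAMGO maximal-effect wells for full effect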
# TRPC4 ctr inh 2: mouse TRPC4 off-target activity of TRPC6 modulators, second screen; shares compounds with TRPC6 inh; HEK293 TRPC4/mu-opioid, membrane potential dye fluorescence; stimulated with maximal-effect DAMGO; AID 488928; 2,400 compounds, 55% hits; inhibition, % at 10 µM;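 active = drop in membrane potential signal beyond 5 SD of the control wells in both duplicate plates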;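 note: TRPC4 counter screen for TRPC6 hits run under conditions tuned for TRPC6 not TRPC4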
# TRPC6 block conf: confirmation of mouse TRPC6 inhibitors; shares compounds with TRPC6 inh; HEK293-TRPC6, membrane potential dye, ACh-evoked depolarization; inhibition, % at 10 µM; 3,300 compounds, 43% hits; AID 488960;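 active = fluorescence ratio falls more than 5 SD below the full-stimulation control mean, in both duplicate runs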;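 note: integrated fluorescence ratio of peak minus minimum over baseline after agonist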
# TRPC6 act confirm: mouse TRPC6 activator confirmation. shares compounds with TRPC6 inh. HEK293-TRPC6 membrane potential dye fluorescence, FDSS. activation, % at 10 µM. 2,800 compounds, 11% hits. AID 488961;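 active = ratio signal rise beyond 5 SD above unstimulated control wells' mean, seen in both duplicate runs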;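 note: plate controls were buffer EC0 wells for no effect and acetylcholine ECmax response for full effect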
# The depositor's hits bear a star; i = inactive; . = no result shown; + = active, no number; ! = not confirmed by another sample. The list is not random: actives were taken first. Their share in the collection is about 2.3%.
SMILES,TRPC4 agonist,TRPC6 act,TRPC4 PAM,TRPC4 inh,TRPC6 inh,HEK293 MPD ctr-2,HEK293 MPD ctr 2-2,TRPC4 ctr mod,TRPC4 ctr inh 2,TRPC6 block conf,TRPC6 act confirm,others
CC(C)Oc1ccc(CCN)cc1Cl,i,i,i,i,i,.,.,.,.,.,.,
CN1CCN(c2cc(N3CCCCCC3)c(F)cc2[N+](=O)[O-])CC1,i,i,i,i,-6*,-88%*,i,-24%*,54%*,41%*,i,
C=CCn1c(O)c(C(C)=NCCN2CCN(C(=S)NC)CC2)c(=O)[nH]c1=O,i,i,i,i,i,.,.,.,.,.,.,
CCCCn1c(O)c(C(C)=NCCc2c[nH]c3ccccc23)c(=O)[nH]c1=O,i,i,i,i,i,.,.,.,.,.,.,
CCOC(=O)C(O)(c1ccc(N(CC)C(=O)COc2ccccc2)cc1)C(F)(F)F (stereo unspecified),i,i,i,i,-5*,i,i,i,i,i,i,
CC1(C(O)(C#CCN2CCCCC2)c2ccccc2)CCCC1 (stereo unspecified),i,i,i,i,-7.1*,142%*,106%*,26%*,44%*,91%*,.,
CN(CC#CCN1CCCC1)C(=O)c1cccc(Cl)c1,i,i,i,i,i,.,.,.,.,.,.,
CCN(CC)c1ccc(/C=C/[N+](=O)[O-])cc1,105*,56*,i,i,i,+,+,386%*,32%*,.,434%*,
CN1CCN(c2ccc3c(c2)S(=O)(=O)c2ccccc2C3=O)CC1,i,i,i,i,-5.3*,90%*,i,-52%*,32%*,i,i,
CC(=O)OCC[N+](C)(C)C,125*,15*!,i,i,-7.9*,133%*!,66%*!,44%*,i,70%*,124%*,TRPC4 spec 2=i;TRPC4 spec=37%*;HEK293 MPD ctr 2-1=i;HEK293 MPD ctr-1=4.2%*
CC(=O)NCC(=O)Nc1ccc(Br)cc1C(=O)c1ccccc1,i,i,i,i,i,.,.,.,.,.,.,
CN1CCN(c2cc([N+](=O)[O-])ccc2Cl)CC1,i,i,i,i,i,.,.,.,.,.,.,
CCC(=Nc1ccc2c(c1)CCC2)c1c(O)n(-c2ccc(OC)cc2)c(=O)[nH]c1=O,i,i,i,i,i,.,.,.,.,.,.,
Cc1nonc1OCCNCCNc1ccc([N+](=O)[O-])c2cccnc12,i,i,i,i,-5.1*,-180%*,i,-38%*,75%*,48%*,i,
CCC(CO)(C(=O)OC1CC2CCC(C1)N2C)c1ccccc1 (stereo unspecified),i,i,i,i,-7.6*,.,.,.,.,89%*,i,TRPC4 spec 2=i;TRPC4 spec=i;HEK293 MPD ctr 2-1=-46%*;HEK293 MPD ctr-1=i
Cc1ccsc1C(=O)C1CCCN(CCO)C1 (stereo unspecified),i,i,i,i,i,.,.,.,.,.,.,
Cc1ccc(-c2nc3ccccc3c(=O)n2-c2cc(C)ccn2)cc1,i,i,i,i,i,.,.,.,.,.,.,
O=C(Nc1ccccc1)c1cc([N+](=O)[O-])ccc1N1CCNCC1,i,i,i,i,i,.,.,.,.,.,.,
COc1ccc(-c2cc(=Nc3ccccc3)c3cc(C)ccc3o2)cc1,i,i,i,i,-7.7*,.,.,.,.,i,i,TRPC4 spec 2=i;TRPC4 spec=-18%*;HEK293 MPD ctr 2-1=i;HEK293 MPD ctr-1=-198%*
Cc1ccccc1CCNCc1cc2cccc(C)c2[nH]c1=O,i,i,i,i,-11*,.,.,.,.,94%*,i,TRPC4 spec 2=16%*;TRPC4 spec=i;HEK293 MPD ctr 2-1=i;HEK293 MPD ctr-1=0.1%*
C=CCSc1nc2c(c(-c3ccsc3)c1C#N)CN(C)CC2,i,i,i,i,-10*,.,.,.,.,i,i,TRPC4 spec 2=i;TRPC4 spec=-18%*;HEK293 MPD ctr 2-1=i;HEK293 MPD ctr-1=-239%*
Nc1c([N+](=O)[O-])cc(F)c(N2CCNCC2)c1Br,i,i,23*,i,-5.9*,-128%*,i,-22%*,34%*,39%*,i,
NP(=O)(OCC(F)(F)F)Oc1ccc(Cl)cc1 (stereo unspecified),i,i,i,i,i,.,.,.,.,.,.,
O=c1[nH]c(=S)n(Cc2ccc(F)cc2)c(O)c1C=NCc1cccnc1,i,i,i,i,i,.,.,.,.,.,.,
OC(Cn1c2ccccc2c2ccccc21)C[n+]1cccc2ccccc21 (stereo unspecified),i,i,i,i,-6.7*,.,.,.,.,59%*,i,TRPC4 spec 2=i;TRPC4 spec=-28%*;HEK293 MPD ctr 2-1=i;HEK293 MPD ctr-1=-334%*
COc1ccccc1Sc1ccccc1CC(C)N (stereo unspecified),i,i,i,i,-5*,i,i,i,66%*,44%*,i,
CCCN1CCc2cccc3c2[C@H]1Cc1ccc(O)c(O)c1-3,i,i,i,i,-5.6*,i,i,i,37%*,i,i,
